Experiment [1] is described as follows: Inhibition of HDAC6 in rat liver extract by trypsin assay. In outline:
(§1)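 Same rat liver extract and the subtype-selective substrates (Z-(propionyl)Lys-AMC for HDAC1, Boc(Ac)Lys-(F3-AMC) for HDAC6), incubated with inhibitor at 37 C. After incubation the reaction was developed with trypsin instead of NDA. IC50 was taken from a dilution series against 0% and 100% (TSA) inhibition standards.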

The target in experiment [2] is Histone deacetylase 1 (Rattus norvegicus, UniProt Q4QQW4). The experiment in a line: Inhibition of HDAC1 in rat liver extract by trypsin assay. In outline:
as §1

The species named for another experiment is Homo sapiens. The experiment in a line: Selectivity for human FLAG-tagged HDAC6 over human FLAG-tagged HDAC1. Put shortly: (§2)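 FLAG-HDAC1 or FLAG-HDAC6 was immunoprecipitated with M2 agarose from lysates of overexpressing 293T cells, washed in enzyme buffer and diluted 1:10. Bead suspension, inhibitor and unselective fluorogenic substrate ZMAL were incubated at 37 C for 180 min. The reaction was stopped with TSA/borate pH 9.5/NDA and read at ex 330/em 390 nm. IC50 came from a dilution series against 0% and 100% (TSA) inhibition standards. Selectivity is the ratio of HDAC1 to HDAC6 IC50.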

The species named for another experiment is Rattus norvegicus. Kind of experiment: Selectivity for rat liver HDAC6 over rat liver HDAC1.
Another experiment has as its system MCF7. The experiment in a line: Cytotoxicity against human MCF7 cells after 48 hrs by One aqueous proliferation assay. The conditions noted are these: MCF7, 48 h. The class given is functional, cell-based. Put shortly:
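Cells seeded at 5000 per well, with compound or DMSO vehicle added 24 h after seeding. Incubated 48 h at 37 C, three replicates per concentration. Growth was read by MTS absorbance at 490 nm. GI50 is the concentration reducing cell number by 50% versus control.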

For experiment [3], the target named is T1, Protein deacetylase HDAC6 (Homo sapiens, UniProt Q9UBN7).
T1 sequence (Q9UBN7 whole entry): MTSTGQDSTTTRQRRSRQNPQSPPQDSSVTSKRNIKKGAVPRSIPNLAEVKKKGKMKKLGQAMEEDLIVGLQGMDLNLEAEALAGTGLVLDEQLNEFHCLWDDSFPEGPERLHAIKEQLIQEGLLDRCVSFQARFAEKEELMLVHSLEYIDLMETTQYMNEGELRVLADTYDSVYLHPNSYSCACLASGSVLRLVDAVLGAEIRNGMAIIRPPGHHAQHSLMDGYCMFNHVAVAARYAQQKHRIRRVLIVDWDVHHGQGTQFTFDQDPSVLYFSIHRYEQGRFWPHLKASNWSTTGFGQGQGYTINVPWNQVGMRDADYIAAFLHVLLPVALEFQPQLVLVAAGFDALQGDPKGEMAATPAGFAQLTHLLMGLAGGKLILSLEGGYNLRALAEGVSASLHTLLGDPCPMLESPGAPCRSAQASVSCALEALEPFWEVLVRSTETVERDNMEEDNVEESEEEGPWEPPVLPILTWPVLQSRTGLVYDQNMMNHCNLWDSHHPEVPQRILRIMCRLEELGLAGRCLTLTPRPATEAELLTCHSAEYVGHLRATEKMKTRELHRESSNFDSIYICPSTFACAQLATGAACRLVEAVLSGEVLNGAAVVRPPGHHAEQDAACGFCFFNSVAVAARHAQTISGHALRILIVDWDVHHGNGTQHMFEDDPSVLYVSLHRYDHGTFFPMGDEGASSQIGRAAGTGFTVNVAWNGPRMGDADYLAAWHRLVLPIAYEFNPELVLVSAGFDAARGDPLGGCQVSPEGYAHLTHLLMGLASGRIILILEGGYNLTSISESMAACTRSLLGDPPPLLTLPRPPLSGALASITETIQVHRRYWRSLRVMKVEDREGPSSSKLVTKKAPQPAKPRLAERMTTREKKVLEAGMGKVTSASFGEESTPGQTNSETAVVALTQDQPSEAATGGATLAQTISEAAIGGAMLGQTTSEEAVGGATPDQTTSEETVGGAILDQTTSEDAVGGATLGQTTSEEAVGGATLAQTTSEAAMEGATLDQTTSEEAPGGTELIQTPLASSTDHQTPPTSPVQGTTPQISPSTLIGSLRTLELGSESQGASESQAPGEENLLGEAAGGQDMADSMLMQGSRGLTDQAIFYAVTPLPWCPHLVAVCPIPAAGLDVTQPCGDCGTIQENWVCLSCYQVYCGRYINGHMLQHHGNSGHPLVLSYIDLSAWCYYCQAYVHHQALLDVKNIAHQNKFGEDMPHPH
Kind of experiment: Inhibition of FLAG-tagged HDAC6 expressed in human 293T cells. The class given is cell-based.

The target of experiment [4] is Histone deacetylase 1 (Homo sapiens, UniProt Q13547). Kind of experiment: Inhibition of FLAG-tagged HDAC1 expressed in human 293T cells. Type of experiment: cell-based. In outline:
as §2

Chain of Histone deacetylase 1 (Homo sapiens, UniProt Q13547) (Q13547 whole entry): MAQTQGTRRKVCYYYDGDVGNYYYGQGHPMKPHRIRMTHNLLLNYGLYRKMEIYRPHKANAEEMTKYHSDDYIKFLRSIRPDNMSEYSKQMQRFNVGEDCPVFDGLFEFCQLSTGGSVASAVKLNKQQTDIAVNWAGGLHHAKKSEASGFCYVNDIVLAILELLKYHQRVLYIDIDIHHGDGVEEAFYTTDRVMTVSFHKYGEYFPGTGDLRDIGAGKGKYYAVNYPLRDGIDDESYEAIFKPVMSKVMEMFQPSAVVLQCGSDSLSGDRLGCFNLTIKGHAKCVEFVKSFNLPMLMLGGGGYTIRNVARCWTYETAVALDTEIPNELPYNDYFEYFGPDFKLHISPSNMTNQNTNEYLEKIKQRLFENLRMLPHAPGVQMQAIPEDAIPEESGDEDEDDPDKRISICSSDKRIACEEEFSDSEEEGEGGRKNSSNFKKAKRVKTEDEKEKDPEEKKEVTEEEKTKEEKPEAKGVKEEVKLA
Chain of Histone deacetylase 1 (Rattus norvegicus, UniProt Q4QQW4) (Q4QQW4 whole entry): as the sequence (Q13547 whole entry) above, with R8K, D399E, E424D, L481M counted along it

Regarding `COC(=O)[C@H](Cc1ccc(-c2ccc3ccccc3c2)cc1)NC(=O)CCCCCCCC(=O)NO`, the IC50 in experiment [1] came out at 3.76 µM; against Histone deacetylase 1 [2] it was 5.19 µM; in the experiment on MCF7, 4 µM; in experiment [3] it was 2.85 µM; against Histone deacetylase 1 [4], 10.5 µM. Further, the Ratio IC50 in the experiment listed under Homo sapiens is 3.7; in the experiment listed under Rattus norvegicus, 1.38.
